Assay: Toxicity liver stage against HepG2, at 10uM
Format: cell-based
Design: test concentration 10 uM, cell line HepG2-A16-CD81EGFP
Conditions: human, HepG2-A16-CD81EGFP cells; read-out: INHIBITION
Summary of the method: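 Uninfected HepG2-A16-CD81EGFP cells, 3 × 10^3 per well, 1536-well, plated on prespotted compound at 10 μM final, parasite-free screening media added to match infected plates; puromycin 10 μM positive, DMSO 0.5% negative; run in parallel with 48 h PbLuc assay at 37 °C, 5% CO2; viability by CellTiter-Glo luminescence, normalized to controls.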

| SMILES | cytotoxicity at 10 µM [%] |
| --- | --- |
| Cc1ccc(CNC2(Cc3cc(-c4ccc(F)cc4)on3)COC2)o1 | 8.13 |
| Cc1cccc2c1nc1n2[C@@H](CNC(=O)NC(C)C)COC1 | 0.0962 |
| O=C(Nc1ccccc1)[C@H]1CN2CC[C@H]1C[C@@H]2Cn1cc(CCO)nn1 | -0.843 |
| O=C(c1cccnc1Oc1ccc(Cl)cc1)N1CC[C@@H](O)C1 | -3.36 |
| CCOc1ccc(NC(=O)C2OC(c3cccs3)=NN2C(C)=O)cc1 (configuration not stated) | 4.77 |
| CC(C)CCc1n[nH]c(C(=O)O)c1Br | -3.09 |
| CN1CCN(C(=O)c2cc3sccc3n2Cc2ccccc2)CC1 | 4.38 |
| COc1nn(C)cc1C(=O)N1CCC(c2ccccc2)C1 (configuration not stated) | -2.18 |
| O=C(c1ccc(Cl)cc1-n1cnnn1)N1CCC2(CC1)OCCO2 | 3.51 |
| CCOCCCNC(=O)c1cn(CC)nc1C | 5.37 |
| c1cnc(N2CCCC(Cc3nccs3)C2)nc1 (configuration not stated) | 0.45 |
| CC(C)C(=O)NCCc1cc2nc(-c3ccncc3)ccn2n1 | 4.94 |
| CC(C(=O)N1CCCC1)n1nc(-c2cccs2)cc(N)c1=O (configuration not stated) | 6.66 |
| Cc1nn(C(C)C)cc1S(=O)(=O)N(C)Cc1nonc1C | 11.6 |
| CC(C)c1nnc(CCC(=O)N2CCOC(c3cnccn3)C2)o1 (configuration not stated) | -2.01 |
| O=S(=O)(c1ccccc1)N1C[C@@H]2CCCCN(Cc3cccs3)[C@@H]2C1 | 1.56 |
| Cc1ccc(S(=O)(=O)N2CCCC(c3n[nH]cc3C(=O)N(C)C)C2)cc1 (configuration not stated) | 6.91 |
| CC(C)Nc1ncc(-c2ccncc2)c([C@@H]2CCCO2)n1 | 10.8 |
| CCCS(=O)(=O)N1CCN(C(C)(C)CO)CC1 | -0.45 |
| O=C(c1ccc(CN2CCCC2)cc1)N1CCCC(n2cccn2)C1 (configuration not stated) | -1.88 |
| O=C(c1ccc(O)nc1)N1CCc2ccc(O)cc2C1 | -8.77 |
| CN(CCc1ccncc1)Cc1nccn1Cc1ccccc1 | 15.1 |
| COCCC(C)NC(=O)Nc1ccc(N2CCOC2=O)c(OC)c1 (configuration not stated) | 6.48 |

| SMILES | cytotoxicity at 10 µM [%] |
| --- | --- |
| COc1ccc(CN(C)Cc2cccc(C#N)c2)c(OC)c1 | -4.48 |
| CS(=O)(=O)NCCNC(=O)c1cnc(-c2ccccc2)nc1 | 5.3 |
| COc1ccc(Oc2ccc(CNC(=O)C(C)n3cncn3)cn2)cc1 (configuration not stated) | 5.42 |
| CCCN1CCN(C(=O)c2cccnc2-n2cncn2)CC1 | 5.28 |
| Cc1nnc(C(C)NCC2(c3ccc(Cl)cc3)CCOCC2)o1 (configuration not stated) | -1.47 |
| CC(NC(=O)C(C)(C)C#N)c1ccc(OCC2CC2)c(F)c1 (configuration not stated) | 2.31 |
| Cn1cc(CC2CCN(C(=O)NCc3csc(C4CC4)n3)C2)cn1 (configuration not stated) | 5.22 |
| NC(=O)C1CCN(C(=O)Cc2ccc(Cl)c(Cl)c2)CC1 | 5.82 |
| Cc1ccsc1C(=O)NC(C)c1ccc2c(c1)CCC(=O)N2 (configuration not stated) | -12.4 |
| Cc1cnc(CCNC(Cc2ccncc2)C(F)(F)F)s1 (configuration not stated) | 24.4 |
| COC(=O)NCCCC(=O)NCC1(c2cccc(Cl)c2)CC1 | 1.42 |
| O=C1NCCCCC1NCc1csc(-c2ccsc2)n1 (configuration not stated) | 3.27 |
| CC(NCc1cnc(C2CCC2)s1)c1ccccc1-n1cccn1 (configuration not stated) | 0.33 |
| CCC(SC)C(=O)N1CCC(n2cccn2)CC1 (configuration not stated) | -45.8 |
| O=C(Nc1cc2c(cc1Br)OCCO2)NC1CCS(=O)(=O)C1 (configuration not stated) | -9.82 |
| CN1C(=O)CC(N(C)Cc2nc3ccccc3c(=O)[nH]2)C1=O (configuration not stated) | 7.61 |
| Cc1cc(NCc2ccc(CS(N)(=O)=O)cc2)nc(C)n1 | -7.2 |
| NC(=O)c1cc(C2CCCN(Cc3ccc4c(c3)OCCO4)C2)n[nH]1 (configuration not stated) | -7 |
| COc1ccnc(NC2CCN(CC(=O)N3CCCC3)CC2)n1 | -7.88 |
| CS(=O)(=O)NCCC(=O)N1CCN(S(=O)(=O)c2ccc(Br)cc2)CC1 | -29.6 |
| CNS(=O)(=O)c1cccc(C(C)NCc2ccccc2)c1 (configuration not stated) | -2.29 |
| Cn1c(C(=O)N2CCC(C(=O)N3CCCC3)CC2)c(Cl)c2ccccc21 | 3.12 |
| CC(=O)c1ccccc1C(=O)NCC1(CO)CC1 | -18.9 |

| SMILES | cytotoxicity at 10 µM [%] |
| --- | --- |
| CC1CN(C)c2ccccc2CN1C(=O)c1ccc[nH]1 (configuration not stated) | -28.4 |
| Cn1cc(CN2CCOCC3(CCN(C4CCOCC4)C3)C2)cn1 (configuration not stated) | -3.92 |
| COCC1CC2(CCN(Cc3cccnc3)CC2)CN1C(C)C (configuration not stated) | -4.21 |
| COCCN1C[C@@H]2[C@@H](OC)CCN(C(=O)c3cccc(OC)c3)[C@@H]2C1 | -1.01 |
| Cc1ccc(NC2(C(=O)NCc3c(C)n[nH]c3C)CCCC2)cc1 | 3.73 |
| Cc1cc(CN2CCC(C3CCN(CCc4ccccc4)C3)CC2)[nH]n1 (configuration not stated) | 7.19 |
| Cc1ccc2c(c1)c(CNC(C)Cn1ccnc1)nn2C (configuration not stated) | -6.14 |
| COc1cc2c(cc1C(=O)N1CCCCC1c1ccccn1)CCC2 (configuration not stated) | -2.8 |
| CCOCCn1nc(C)cc1C(=O)N1CC(C)(C)[C@@](C)(O)C1 | 0.301 |
| CN(C)c1ccc(C(=O)N2CCCN(C3CCCCC3)CC2)cn1 | -6.46 |
| O=C(O)[C@@H]1CN(C(=O)CCC(F)(F)F)C[C@H]1c1ccncc1 | 0.108 |
| O=C(c1cnn[nH]1)N1CCCC1c1nc2cc(F)ccc2[nH]1 (configuration not stated) | 2.68 |
| CSc1ccc2cc(CN(C)CCCN(C)C)c(=O)[nH]c2c1 | -2.72 |
| CC(O)Cc1cn(CC2CCN(c3nccc4occc34)CC2)nn1 (configuration not stated) | -6.64 |
| CCOCC(=O)N1CCC(c2nccn2C)CC1 | -53.4 |
| Cc1cc(C)cc(CN2CCN(Cc3cc(C#N)n(C)c3)CC2=O)c1 | 6.24 |
| CN(C)c1nc(NCCc2ccccn2)ncc1F | -4.84 |
| COc1ccc(C(=O)NCc2ccon2)cc1F | 0.824 |
| CCCN1CCCC2(CCN(c3nccc(OC)n3)C2)C1=O (configuration not stated) | -4.74 |
| O=C(Cc1cc2c(cc1Cl)OCCO2)N1CC[C@H](CO)[C@H](O)C1 | 7.96 |
| COc1ccc(C(=O)N2CCC(Oc3ccccc3C)(C(=O)O)CC2)o1 | 13.2 |
| O=C(O)C(c1cccc2c1OCC2)N1CCC(N2CCSCC2)CC1 (configuration not stated) | 6.14 |
| Cc1ccnc(NCCNC(=O)c2ccccc2NCC(=O)O)c1 | -12.7 |

| SMILES | cytotoxicity at 10 µM [%] |
| --- | --- |
| CCc1cnc(C)nc1NCCN1CCCCCC1 | -10.8 |
| CC(C)NC(=O)c1nnn(-c2cccc(C(F)(F)F)c2)c1N | -11.5 |
| COC(=O)c1cc(OCC2CCC2)cc(C(=O)N[C@@H]2CNCC[C@H]2O)c1 | -12 |
| COc1cccc(S(=O)(=O)N2CCC(O)(CN(C)C)C2)c1 (configuration not stated) | 3.85 |
| O=C(c1cccn1Cc1cccs1)N1CCC(C(=O)N2CCCC2)CC1 | -1.23 |
| Cn1ccnc1CN1CCN(CC(=O)NCc2ccccc2F)CC1 | -22.1 |
| Cc1ccc(C(CNC(=O)NCc2ccccn2)N2CCOCC2)o1 (configuration not stated) | -14.9 |
| CCc1ocnc1C(=O)N1CCCC1c1noc(C(C)C)n1 (configuration not stated) | -8.69 |
| O=C(CCc1ccccn1)N1CCCC(n2cncn2)C1 (configuration not stated) | -15.5 |
| O=C(c1cccc2cn[nH]c12)N1CCCC1c1noc(C2CC2)n1 (configuration not stated) | -16.8 |
| Cc1nc(C2CCN(C(=O)c3cc(C4CC4)[nH]n3)CC2)no1 | -6.44 |
| Cn1c(C2CC2)nc2c1CCN(CCOc1cccc(F)c1)C2 | -13.1 |
| Cn1c(C2CC2)nc2c1CCN(CC(=O)Nc1nccs1)C2 | -9.83 |
| CNC(=O)NC(=O)CCN1CCN(c2nccs2)CC1 | -11.1 |
| CS(=O)(=O)CCNC(=O)c1ccc(-c2ccco2)[nH]c1=O | -22.8 |
| Cc1nn(C)c(C)c1C1CCCN1CC(=O)Nc1nccs1 (configuration not stated) | -21.6 |
| c1cnnc(N2CCCC(NCc3cccc4c3OCCCO4)C2)c1 (configuration not stated) | -19.8 |
| CC(C)Oc1ncccc1CNC(=O)c1cc(C2CC2)on1 | -17.7 |
| COc1cc(C)nc(N2CCN(C(=O)c3ccoc3C)CC2)n1 | -21.8 |
| CN(C)c1ncccc1CNS(=O)(=O)c1c(F)cccc1F | -9.91 |
| COC(=O)c1cccn1C1CCN(Cc2cccnc2)CC1 | -25.6 |
| Cc1cn2nc(N3CCCCC3Cn3cccn3)sc2n1 (configuration not stated) | -1.14 |
| O=C(c1ccc(NC2CC2)nc1)N1CCC(Nc2cccnn2)CC1 | -12.6 |

| SMILES | cytotoxicity at 10 µM [%] |
| --- | --- |
| CC(C)c1nc2c(n1C)CCN(CC(=O)Nc1ccncc1)C2 | 0.698 |
| CCN(Cc1ccc(OC)c(F)c1)Cc1nc2c(cnn2C)c(=O)[nH]1 | 2.2 |
| CC(=O)N(Cc1noc(C)n1)C1CCN(Cc2ncc(C(C)C)o2)C1 (configuration not stated) | -13.2 |
| Cn1cnnc1C1CCCN(C(=O)c2cc(Cl)cc(Cl)c2)C1 (configuration not stated) | -9.91 |
| Cc1cc(NC(=O)C(C)N2CCN(c3nccs3)CC2)on1 (configuration not stated) | -12.6 |
| Cc1cc(C)n(CC2CN(CC(=O)Nc3nncs3)CCO2)n1 (configuration not stated) | -2.97 |
| Cc1cnn(C2CCCN(C(=O)c3ccc(N(C)C)nn3)C2)c1 (configuration not stated) | -5.36 |
| COc1c(CNCc2ccc(CN(C)C)cc2)c(C(C)C)nn1C | -11.2 |
| Cc1cc(CN(C)C(=O)c2cccc(N3CCCC3=O)c2)no1 | 0.376 |
| CN(C)c1ncccc1CNC(=O)N1CCCC1CN1CCCCC1 (configuration not stated) | -0.986 |
| O=C(NC1CCN(c2snc3ccccc23)CC1)C1CCC1 | 4.5 |
| Cc1nc(C)n(C2CCCN(C(=O)c3csnn3)C2)n1 (configuration not stated) | -5.48 |
| COc1ccc(C(=O)N2CCCC(CNS(C)(=O)=O)C2)cc1F (configuration not stated) | -5.45 |
| Cc1cc(NC(=O)C(C)N2CCCN(c3nccs3)CC2)on1 (configuration not stated) | 1.79 |
| CN1CC(=O)N(c2cnn(C)c2)CC12CCN(Cc1nccn1C)C2 (configuration not stated) | -15.3 |
| CCO[C@H]1CO[C@@]2(CCCN(Cc3nc(C)cs3)C2)C1 | -9.75 |
| Cc1nc(C2CCCNC2)nc2c1CCCN2Cc1ccccn1 (configuration not stated) | -2.76 |
| CN1CCN(Cc2cn3c(n2)CN(C2CCOCC2)CC3)CC1 | 3.91 |
| CN(C)C(=O)CN1CCOCC2(C1)CN(c1ncccn1)CCO2 (configuration not stated) | 1.71 |
| CN(C)c1nc2c(c(N(C)C)n1)CCN(C(=O)CN1C[C@H]3CC[C@@H]1C3)C2 | 4.45 |
